According to ChEMBL document CHEMBL1122730, “Synthesis and pharmacological evaluation of indanpropionic acids as uterine relaxants” (1984):

Key:
Mus musculus [1] = species: Mus musculus; assay: Compounds were evaluated for the percent recovery of the contraction induced by PGF2-alpha in the isolated mouse uterus at a concentration 10 E -4 M; assay type: functional, tissue-based
Procedure, shortened: (§1)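 Recovery after PGF2α challenge: following a 5-min PGF2α (10^-7 M) response with the test agent present, the tissue was washed 20 min with physiological medium, then re-exposed to 10^-7 M PGF2α for 5 min. The integrated contractile force was expressed as a % of the mean of two initial control PGF2α responses.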

Mus musculus [2] = species: Mus musculus; assay: Compounds were evaluated for the percent recovery of the contraction induced by PGF2-alpha in the isolated mouse uterus at a concentration 10 E -5 M; assay type: functional; procedure, shortened: as §1
Mus musculus [3] = species: Mus musculus; assay: Inhibitory effect against contraction induced by PGF2-alpha in the isolated mouse uterus at a concentration of 10 E -4M; assay type: functional
Procedure, shortened: (§2)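 Uterine strips were equilibrated 30 min, then given two 5-min control responses to PGF2α (10^-7 M), each followed by a 20-min washout. The test agent was in the bath 5 min before 10^-7 M PGF2α was added. The integrated contractile force over 5 min was taken as a % of the mean of the two controls. Agents were dissolved in 0.25 N NaOH and diluted with water to pH 7.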

Mus musculus [4] = species: Mus musculus; assay: Inhibitory effect against contraction induced by PGF2-alpha in the isolated mouse uterus at a concentration of 10 E -5 M; assay type: functional; procedure, shortened: as §2
Mus musculus [5] = species: Mus musculus; assay: Inhibitory effect against contraction induced by PGF2-alpha in the isolated mouse uterus at a concentration of 10 E -4 M; assay type: functional; procedure, shortened: as §2
Mus musculus [6] = species: Mus musculus; assay: Compounds were evaluated for the percent recovery of the contraction induced by KCL in the isolated mouse uterus at a concentration 10 E -4 M; assay type: functional
Procedure, shortened: (§3)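 KCl (54 mM) served as agonist in the uterine strip. After the 5-min KCl response with the test agent present, the tissue was washed 20 min and challenged again with KCl for 5 min. The recovery response was expressed as integrated force, as a % of the mean of two initial control KCl responses.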

Mus musculus [7] = species: Mus musculus; assay: Compounds were evaluated for the percent recovery of the contraction induced by KCL in the isolated mouse uterus at a concentration 10 E -5M; assay type: functional; procedure, shortened: as §3
Mus musculus [8] = species: Mus musculus; assay: Inhibitory effect against contraction induced by KCL in the isolated mouse uterus at a concentration of 10 E -4 M; assay type: functional
Procedure, shortened: (§4)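 KCl (54 mM) replaced PGF2α as the stimulus. After 30-min equilibration, two 5-min control KCl responses were taken, each with a 20-min washout. The test agent was then preincubated 5 min before KCl was added. The integrated force over 5 min was expressed as a % of the mean of the two controls. Compounds were in NaOH, neutralised to pH 7.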

Mus musculus [9] = species: Mus musculus; assay: Inhibitory effect against contraction induced by KCL in the isolated mouse uterus at a concentration of 10 E -5 M; assay type: functional; procedure, shortened: as §4
Mus musculus [10] = species: Mus musculus; assay: Compounds were evaluated for the percent recovery of the contraction induced by KCL in the isolated mouse uterus at a concentration 10 E -6M; assay type: functional; procedure, shortened: as §3
Mus musculus [11] = species: Mus musculus; assay: Compounds were evaluated for the percent recovery of the contraction induced by PGF2-alpha in the isolated mouse uterus at a concentration 10 E -6 M; assay type: functional; procedure, shortened: as §1
Mus musculus [12] = species: Mus musculus; assay: Compounds were evaluated for the percent recovery of the contraction induced by PGF2-alpha in the isolated mouse uterus at a concentration 3X 10 E -5 M; assay type: functional; procedure, shortened: as §1
Mus musculus [13] = species: Mus musculus; assay: (§5) Inhibitory effect for the contraction induced by BaCl2 in [Ca2+] containing buffer in the isolated mouse uterus at a concentration 10 E -4 M.; assay type: functional
Procedure, shortened: (§6)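 BaCl2 (2.2 × 10^-4 M) stimulated the uterine strip, in Ca2+-containing or Ca2+-free buffer. Two 5-min control responses were taken, each with a 20-min washout. The test agent was added 5 min before BaCl2. The integrated contractile force was expressed as a % of the mean control response.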

Mus musculus [14] = species: Mus musculus; assay: (§7) Inhibitory effect for the contraction induced by BaCl2 in [Ca2+] free buffer in the isolated mouse uterus at a concentration 10 E -4 M.; assay type: functional; procedure, shortened: as §6
Mus musculus [15] = species: Mus musculus; assay: Inhibitory effect against contraction induced by KCL in the isolated mouse uterus at a concentration of 10 E -6 M; assay type: functional; procedure, shortened: as §4
Mus musculus [16] = species: Mus musculus; assay: Inhibitory effect against contraction induced by PGF2-alpha in the isolated mouse uterus at a concentration of 10 E -6 M; assay type: functional; procedure, shortened: as §2
Mus musculus [17] = species: Mus musculus; assay: Inhibitory effect against contraction induced by PGF2-alpha in the isolated mouse uterus at a concentration of 3X10 E -5 M; assay type: functional; procedure, shortened: as §2
Mus musculus [18] = species: Mus musculus; assay: as §5; assay type: functional; procedure, shortened: as §6; remark: listed apart in the source
Mus musculus [19] = species: Mus musculus; assay: as §7; assay type: functional; procedure, shortened: as §6; remark: listed apart in the source

| Compound | Recovery (Mus musculus [1]) [%] | Recovery (Mus musculus [2]) [%] | inhibition at 100 µM (Mus musculus [3]) [%] | inhibition at 10 µM (Mus musculus [4]) [%] | inhibition at 100 µM (Mus musculus [5]) [%] | Recovery (Mus musculus [6]) [%] | Recovery (Mus musculus [7]) [%] | inhibition at 100 µM (Mus musculus [8]) [%] | inhibition at 10 µM (Mus musculus [9]) [%] | Recovery (Mus musculus [10]) [%] | Recovery (Mus musculus [11]) [%] | Recovery (Mus musculus [12]) [%] | Recovery (Mus musculus [13]) [%] | Recovery (Mus musculus [14]) [%] | inhibition at 1 µM (Mus musculus [15]) [%] | inhibition at 1 µM (Mus musculus [16]) [%] | inhibition at 30 µM (Mus musculus [17]) [%] | inhibition at 100 µM (Mus musculus [18]) [%] | inhibition at 100 µM (Mus musculus [19]) [%] |
| --- | --- | --- | --- | --- | --- | --- | --- | --- | --- | --- | --- | --- | --- | --- | --- | --- | --- | --- | --- |
| CCC1(CCC(=O)O)Cc2cc(OCc3ccccc3)ccc2C1=O (stereo not drawn) | 70.4 | 69.3 | 44.4 | 27.3 | – | – | – | – | – | – | – | – | – | – | – | – | – | – | – |
| CCCCC1(CCC(=O)O)Cc2cc(OCc3ccccc3)ccc2C1O (stereo not drawn) | 104 | 91.7 | – | 0.5 | 20.4 | – | – | – | – | – | – | – | – | – | – | – | – | – | – |
| CCCC1(CCC(=O)O)Cc2cc(OCc3ccccc3)ccc2C1=O (stereo not drawn) | 85.3 | 85.5 | – | 6.4 | 42 | – | – | – | – | – | – | – | – | – | – | – | – | – | – |
| O=C(O)CCC1(CCC(=O)O)Cc2cc(OCc3ccccc3)ccc2C1=O | 91.1 | 79.9 | – | 10.5 | 6.5 | 105 | 106 | 1.9 | 8.3 | – | – | – | – | – | – | – | – | – | – |
| CCC[C@@]1(CCC(=O)O)Cc2cc(OCc3ccccc3)c(OCc3ccccc3)cc2[C@H]1O | 82.8 | 81.8 | – | 17.2 | 67.1 | 85.8 | 84.2 | 53.2 | 9.4 | 86.1 | 88.7 | 79.7 | 105 | 39.4 | 1.2 | 0 | 36.4 | 48.1 | 88.2 |
